ChEMBL document CHEMBL3351268, “Synthesis, biological evaluation, and molecular modeling of new 3-(cyclopentyloxy)-4-methoxybenzaldehyde O-(2-(2,6-dimethylmorpholino)-2-oxoethyl) Oxime (GEBR-7b) related phosphodiesterase 4D (PDE4D) inhibitors” (J Med Chem, 2014)
Blank lines part the entries; values can stand above or below the molecule they belong to. Active and inactive are the calls of the source. The calls are words filed in the database; no cut-off is given here.

How the values were obtained:
[1] = biological target: T1, 3',5'-cyclic-AMP phosphodiesterase 4D (Homo sapiens, UniProt Q08499); assay: Inhibition of PDE4D1 (unknown origin) at 10 uM
[2] = biological target: T1, 3',5'-cyclic-AMP phosphodiesterase 4D; assay: Inhibition of recombinant human PDE4D3 expressed in baculoviral system at 10 uM
Outline: (§1)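 Recombinant PDE4 isoform enzyme activity measured with compound at 10 μM, in duplicate; result given as % inhibition relative to control activity. PDE4D3 is recombinant human, expressed in a baculoviral system.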

[3] = biological target: T1, 3',5'-cyclic-AMP phosphodiesterase 4D; assay: Inhibition of PDE4D3 (unknown origin) at 10 uM; outline: as §1
[4] = biological target: T1, 3',5'-cyclic-AMP phosphodiesterase 4D; assay: Inhibition of PDE4D2 (unknown origin) at 10 uM
[5] = Cytotoxicity against human HTLA-230 cells at 100 uM after 24 hrs by lactate dehydrogenase release assay; format: cell-based; conditions: htla-230, 24 h
Outline: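 HTLA human neuronal cells exposed 24 h to 100 μM test compound; cytotoxicity read as lactate-dehydrogenase release.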

[6] = biological target: T2, 3',5'-cyclic-AMP phosphodiesterase 4B (Homo sapiens, UniProt Q07343); assay: Inhibition of PDE4B2 (unknown origin) at 10 uM; outline: as §1
[7] = biological target: T1, 3',5'-cyclic-AMP phosphodiesterase 4D; assay: Inhibition of recombinant human PDE4D3 expressed in baculoviral system
Outline: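 Recombinant PDE4 isoform enzyme (PDE4D3: recombinant human, baculoviral expression) tested at five concentrations over 5 × 10−8–10−4 M, in duplicate. IC50 obtained by nonlinear regression of the inhibition curve with Hill equation fitting.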

[8] = Genotoxicity against human HTLA-230 cells assessed as phosphorylation of histone H2AX at 100 uM after 24 hrs by Western blot analysis; format: toxicity, cell-based; conditions: htla-230, 24 h
[9] = biological target: 3',5'-cyclic-AMP phosphodiesterase 4A (Homo sapiens) (UniProt P27815); assay: Inhibition of PDE4A4 (unknown origin) at 10 uM; outline: as §1
[10] = organism: Homo sapiens; assay: Selectivity ratio of IC50 PDE4B2 (unknown origin) for to IC50 for ecombinant human PDE4D3 expressed in baculoviral system
[11] = biological target: T2, 3',5'-cyclic-AMP phosphodiesterase 4B; assay: Inhibition of PDE4B2 (unknown origin)
[12] = biological target: T1, 3',5'-cyclic-AMP phosphodiesterase 4D; assay: Inhibition of PDE4D3 in human HTLA230 cells assessed as accumulation of intracellular cAMP pretreated at 100 uM for 10 min before forskolin addition measured after 20 mins by enzyme immunoassay; format: cell-based
Outline: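 cAMP accumulation in HTLA cells treated 30 min with compound. Where indicated, forskolin was added during the last 20 min to raise basal cAMP. Intracellular cAMP measured by cAMP-specific enzymatic immunoassay.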

3',5'-cyclic-AMP phosphodiesterase 4A (Homo sapiens), sequence (P27815 whole entry): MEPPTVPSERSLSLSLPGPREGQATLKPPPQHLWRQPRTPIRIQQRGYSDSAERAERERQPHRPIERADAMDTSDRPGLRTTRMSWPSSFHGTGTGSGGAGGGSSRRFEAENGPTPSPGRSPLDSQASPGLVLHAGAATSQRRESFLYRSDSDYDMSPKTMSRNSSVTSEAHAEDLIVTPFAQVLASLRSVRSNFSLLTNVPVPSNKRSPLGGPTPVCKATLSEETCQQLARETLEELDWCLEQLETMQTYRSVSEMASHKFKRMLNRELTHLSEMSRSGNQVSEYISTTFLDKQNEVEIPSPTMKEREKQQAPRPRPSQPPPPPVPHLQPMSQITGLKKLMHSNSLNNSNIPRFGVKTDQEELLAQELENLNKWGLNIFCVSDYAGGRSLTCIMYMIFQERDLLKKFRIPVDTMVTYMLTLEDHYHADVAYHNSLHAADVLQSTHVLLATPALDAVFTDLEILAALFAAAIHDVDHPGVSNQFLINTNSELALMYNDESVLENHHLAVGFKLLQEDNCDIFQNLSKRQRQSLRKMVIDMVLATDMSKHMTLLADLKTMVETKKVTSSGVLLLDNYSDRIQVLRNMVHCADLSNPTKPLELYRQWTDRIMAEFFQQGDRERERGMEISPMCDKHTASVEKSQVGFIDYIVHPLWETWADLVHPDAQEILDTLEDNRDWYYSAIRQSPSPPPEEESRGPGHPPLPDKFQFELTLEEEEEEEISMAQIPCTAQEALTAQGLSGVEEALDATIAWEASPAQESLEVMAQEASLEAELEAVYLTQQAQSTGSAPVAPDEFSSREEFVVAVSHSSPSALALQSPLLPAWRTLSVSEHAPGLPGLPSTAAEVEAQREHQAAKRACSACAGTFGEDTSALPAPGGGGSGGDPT
T2 sequence (Q07343 whole entry): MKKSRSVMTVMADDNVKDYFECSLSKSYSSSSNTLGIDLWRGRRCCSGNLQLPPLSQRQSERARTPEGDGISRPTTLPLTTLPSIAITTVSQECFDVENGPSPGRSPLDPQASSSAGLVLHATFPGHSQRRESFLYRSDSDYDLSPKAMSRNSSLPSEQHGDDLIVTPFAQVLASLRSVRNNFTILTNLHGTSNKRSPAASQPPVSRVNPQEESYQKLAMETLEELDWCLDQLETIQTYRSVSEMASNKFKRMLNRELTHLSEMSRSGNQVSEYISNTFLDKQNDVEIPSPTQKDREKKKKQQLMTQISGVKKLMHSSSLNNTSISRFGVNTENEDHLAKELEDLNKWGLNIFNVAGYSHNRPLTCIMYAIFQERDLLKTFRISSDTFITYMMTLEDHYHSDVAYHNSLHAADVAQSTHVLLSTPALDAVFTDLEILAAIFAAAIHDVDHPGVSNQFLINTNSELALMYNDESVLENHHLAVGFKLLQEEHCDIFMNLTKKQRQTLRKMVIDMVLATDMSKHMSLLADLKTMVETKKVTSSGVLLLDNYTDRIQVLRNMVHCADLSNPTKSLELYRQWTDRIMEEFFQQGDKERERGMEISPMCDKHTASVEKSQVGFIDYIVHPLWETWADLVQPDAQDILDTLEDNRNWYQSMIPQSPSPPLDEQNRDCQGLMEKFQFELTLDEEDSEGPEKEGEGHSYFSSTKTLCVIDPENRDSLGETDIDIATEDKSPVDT
T1 sequence (Q08499 whole entry): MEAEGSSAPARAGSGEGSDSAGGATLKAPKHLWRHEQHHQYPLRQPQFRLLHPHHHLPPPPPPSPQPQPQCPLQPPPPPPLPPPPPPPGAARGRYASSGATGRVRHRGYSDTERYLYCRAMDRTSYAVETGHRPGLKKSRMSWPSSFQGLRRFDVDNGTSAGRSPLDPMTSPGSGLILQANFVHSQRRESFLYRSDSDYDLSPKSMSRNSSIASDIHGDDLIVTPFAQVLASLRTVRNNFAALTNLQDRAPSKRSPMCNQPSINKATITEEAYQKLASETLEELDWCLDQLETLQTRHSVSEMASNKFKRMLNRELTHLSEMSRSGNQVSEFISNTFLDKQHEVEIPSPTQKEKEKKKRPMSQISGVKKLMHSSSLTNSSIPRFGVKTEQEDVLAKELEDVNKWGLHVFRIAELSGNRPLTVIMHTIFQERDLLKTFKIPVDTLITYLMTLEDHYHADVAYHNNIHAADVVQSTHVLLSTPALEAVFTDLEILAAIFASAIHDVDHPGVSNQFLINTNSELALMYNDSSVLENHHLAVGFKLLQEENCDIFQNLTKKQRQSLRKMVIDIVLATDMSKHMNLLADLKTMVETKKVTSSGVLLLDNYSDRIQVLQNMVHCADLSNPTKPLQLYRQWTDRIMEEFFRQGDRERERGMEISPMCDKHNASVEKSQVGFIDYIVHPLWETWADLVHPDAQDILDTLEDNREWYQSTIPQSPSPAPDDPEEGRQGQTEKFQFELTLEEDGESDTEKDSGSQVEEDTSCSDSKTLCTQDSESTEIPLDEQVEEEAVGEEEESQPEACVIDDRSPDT

inhibition [1]: 18%
inhibition [2]: 31%
inhibition [3]: 31%
inhibition [4]: 9%
Structure (SMILES): COc1ccc(C(=O)N2CC(C)OC(C)C2)cc1OC1CCCC1 (stereo not given)

inhibition [2]: 49%
Structure (SMILES): COc1ccc(/C=N/OCCC(=O)N2CCOCC2)cc1OC1CCCC1

inhibition [6]: 51%
inhibition [1]: 65%
inhibition [2]: 80%
IC50 [7]: 210 nM
inhibition [9]: 41%
inhibition [3]: 80%
Ratio IC50 [10]: 90
inhibition [4]: 74%
IC50 [11]: 18000 nM
Structure (SMILES): COc1ccc(/C=N/OCC(O)CNN2CC(C)OC(C)C2)cc1OC1CCCC1 (stereo not given)
Activity [5]: 0.75%
Activity [8]: Non-toxic

inhibition [6]: 47%
inhibition [1]: 68%
inhibition [2]: 75%
IC50 [7]: 1550 nM
inhibition [9]: 29%
inhibition [3]: 75%
inhibition [4]: 53%
Structure (SMILES): COc1ccc(/C=N/N2CC(C)OC(C)C2)cc1OC1CCCC1 (stereo not given)
Activity [5]: 0.01%
Activity [8]: Non-toxic

inhibition [2]: 25%
Structure (SMILES): COc1ccc(/C=C/C(=O)N2CCOCC2)cc1OC1CCCC1

inhibition [2]: 12%
Structure (SMILES): COc1ccc(CCC(=O)N2CCC(O)CC2)cc1OC1CCCC1

inhibition [2]: 45%
Structure (SMILES): COc1ccc(C(=O)N2CCOCC2)cc1OC1CCCC1

inhibition [2]: 20%
Structure (SMILES): COc1ccc(C(=O)N2CCC(O)CC2)cc1OC1CCCC1

inhibition [2]: 24%
Structure (SMILES): COc1ccc(/C=N/OCCC(=O)N2CC(C)OC(C)C2)cc1OC1CCCC1 (stereo not given)

inhibition [2]: 16%
Structure (SMILES): COc1ccc(/C=C/C(=O)N2CC(C)OC(C)C2)cc1OC1CCCC1 (stereo not given)

inhibition [1]: 49%
inhibition [2]: 32%
inhibition [3]: 32%
inhibition [4]: 32%
Structure (SMILES): COc1ccc(C(=O)NN2CCOCC2)cc1OC1CCCC1

inhibition [2]: 10%
Structure (SMILES): COc1ccc(CCC(=O)N2CC(C)OC(C)C2)cc1OC1CCCC1 (stereo not given)

inhibition [6]: 34%
inhibition [2]: 56%
IC50 [7]: 1260 nM
inhibition [9]: 33%
inhibition [3]: 56%
Structure (SMILES): COc1ccc(/C=N/OCC(O)CNN2CCOCC2)cc1OC1CCCC1 (stereo not given)
Activity [5]: 0.01%
Activity [8]: Non-toxic

inhibition [6]: 5%
inhibition [2]: 65%
IC50 [7]: 1790 nM
inhibition [12]: Active
inhibition [9]: 10%
inhibition [3]: 65%
Structure (SMILES): COc1ccc(/C=N/OCC(O)CN2CCC(O)CC2)cc1OC1CCCC1 (stereo not given)
Activity [5]: 1.2%
Activity [8]: Non-toxic

Structure (SMILES): COc1ccc(/C=N/OCC(=O)N2CC(C)OC(C)C2)cc1OC1CCCC1 (stereo not given)
Activity [5]: 0.14%
Activity [8]: Non-toxic

inhibition [2]: 30%
Structure (SMILES): COc1ccc(/C=N/OCC(=O)N2CCC(O)CC2)cc1OC1CCCC1

inhibition [2]: 7%
Structure (SMILES): COc1ccc(CCC(=O)N2CCOCC2)cc1OC1CCCC1

inhibition [2]: 0%
Structure (SMILES): COc1ccc(C(=O)NN2CC(C)OC(C)C2)cc1OC1CCCC1 (stereo not given)

inhibition [2]: 22%
Structure (SMILES): COc1ccc(/C=C/C(=O)N2CCC(O)CC2)cc1OC1CCCC1

inhibition [2]: 12%
Structure (SMILES): COc1ccc(/C=N/OCC(CN2CCC(OC(C)=O)CC2)OC(C)=O)cc1OC1CCCC1 (stereo not given)

inhibition [6]: 62%
inhibition [1]: 75%
inhibition [2]: 83%
IC50 [7]: 660 nM
inhibition [9]: 41%
inhibition [3]: 83%
Ratio IC50 [10]: 2.6
inhibition [4]: 62%
IC50 [11]: 1600 nM
Structure (SMILES): COc1ccc(/C=N/N2CCOCC2)cc1OC1CCCC1
Activity [5]: 0.04%
Activity [8]: Non-toxic

Structure (SMILES): COc1cc([C@@H]2c3cc4c(cc3[C@@H](O[C@@H]3O[C@@H]5CO[C@@H](C)O[C@H]5[C@H](O)[C@H]3O)[C@H]3COC(=O)[C@H]23)OCO4)cc(OC)c1O [ETOPOSIDE]
Activity [8]: Toxic
